Experimental data published in ChEMBL document CHEMBL3352599, “Radiosynthesis and biological evaluation of a novel enoyl-ACP reductase inhibitor for Staphylococcus aureus” (Eur J Med Chem, 2014).

Key:
Kidney [1] = assay: Drug uptake in kidney of healthy Swiss Webster mouse at 3.7 MBq, iv after 40 mins; type: ADME, organism-based; conditions: in vivo
Method in brief: (§1)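 Uninfected control mice. [11C]-label given into the lateral tail vein in ethanol/saline (1/3) under isoflurane, then mice recovered and moved freely. Killed by cervical dislocation; blood taken by cardiac puncture, spleen, lung, liver and kidney excised, weighed and well-counted. Reported as %ID/g, mean ± SD, n=3.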

Liver = assay: Drug uptake in liver of healthy Swiss Webster mouse at 3.7 MBq, iv after 40 mins; type: ADME, organism-based; conditions: in vivo; method in brief: as §1
[2] = Drug uptake in healthy thigh of Swiss Webster thigh infected mouse model infected with methicillin-resistant Staphylococcus aureus BAA1762 at 3.7 MBq, iv after 45 mins; type: ADME, organism-based, Thigh muscle; conditions: in vivo, 0.75 h
Method in brief: (§2)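 Neutropenic mice (ip cyclophosphamide) given 5×10^5 MRSA cells into the left thigh muscle. [11C]-label given into the lateral tail vein in ethanol/saline (1/3) under isoflurane, then mice recovered and moved freely. Killed by cervical dislocation; muscle from both thighs and blood collected, weighed and well-counted. Reported as %ID/g, mean ± SD, n=3.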

Spleen [3] = assay: Drug uptake in spleen of healthy Swiss Webster mouse at 3.7 MBq, iv after 20 mins; type: ADME, organism-based; conditions: in vivo; method in brief: as §1
Lung [4] = assay: Drug uptake in lung of healthy Swiss Webster mouse at 3.7 MBq, iv after 60 mins; type: ADME, organism-based; conditions: in vivo, 1 h; method in brief: as §1
Lung [5] = assay: Drug uptake in lung of Swiss Webster systemic infected mouse model infected with methicillin-resistant Staphylococcus aureus BAA1762 at 3.7 MBq, iv after 60 mins; type: ADME, organism-based; conditions: in vivo, 1 h
Method in brief: as §1, with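 “Neutropenic mice (ip cyclophosphamide) infected ip with 2×10^7 MRSA cells.” for “Uninfected control mice.”, “organs” for “spleen, lung, liver and kidney”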

Blood [6] = assay: Drug uptake in blood of healthy Swiss Webster mouse at 3.7 MBq, iv after 20 mins; type: ADME, organism-based; conditions: in vivo; method in brief: as §1
Lung [7] = assay: Drug uptake in lung of healthy Swiss Webster mouse at 3.7 MBq, iv after 20 mins; type: ADME, organism-based; conditions: in vivo; method in brief: as §1
Blood [8] = assay: Drug uptake in blood of Swiss Webster systemic infected mouse model infected with methicillin-resistant Staphylococcus aureus BAA1762 at 3.7 MBq, iv after 40 mins; type: ADME, organism-based; conditions: in vivo
Method in brief: as §1, with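 “Neutropenic mice (ip cyclophosphamide) infected ip with 2×10^7 MRSA cells.” for “Uninfected control mice.”, “organs” for “spleen, lung, liver and kidney”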

Kidney [9] = assay: Drug uptake in kidney of Swiss Webster systemic infected mouse model infected with methicillin-resistant Staphylococcus aureus BAA1762 at 3.7 MBq, iv after 40 mins; type: ADME, organism-based; conditions: in vivo
Method in brief: as §1, with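 “Neutropenic mice (ip cyclophosphamide) infected ip with 2×10^7 MRSA cells.” for “Uninfected control mice.”, “organs” for “spleen, lung, liver and kidney”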

[10] = Drug uptake in healthy thigh of Swiss Webster thigh infected mouse model infected with methicillin-resistant Staphylococcus aureus BAA1762 at 3.7 MBq, iv after 30 mins; type: ADME, organism-based, Thigh muscle; conditions: in vivo, 0.5 h; method in brief: as §2
[11] = Drug uptake in healthy thigh of Swiss Webster thigh infected mouse model infected with methicillin-resistant Staphylococcus aureus BAA1762 at 3.7 MBq, iv after 15 mins; type: ADME, organism-based, Thigh muscle; conditions: in vivo, 0.25 h; method in brief: as §2
Lung [12] = assay: Drug uptake in lung of Swiss Webster systemic infected mouse model infected with methicillin-resistant Staphylococcus aureus BAA1762 at 3.7 MBq, iv after 20 mins; type: ADME, organism-based; conditions: in vivo
Method in brief: as §1, with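 “Neutropenic mice (ip cyclophosphamide) infected ip with 2×10^7 MRSA cells.” for “Uninfected control mice.”, “organs” for “spleen, lung, liver and kidney”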

Kidney [13] = assay: Drug uptake in kidney of healthy Swiss Webster mouse at 3.7 MBq, iv after 20 mins; type: ADME, organism-based; conditions: in vivo; method in brief: as §1
Lung [14] = assay: Drug uptake in lung of Swiss Webster systemic infected mouse model infected with methicillin-resistant Staphylococcus aureus BAA1762 at 3.7 MBq, iv after 40 mins; type: ADME, organism-based; conditions: in vivo
Method in brief: as §1, with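 “Neutropenic mice (ip cyclophosphamide) infected ip with 2×10^7 MRSA cells.” for “Uninfected control mice.”, “organs” for “spleen, lung, liver and kidney”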

Kidney [15] = assay: Drug uptake in kidney of healthy Swiss Webster mouse at 3.7 MBq, iv after 60 mins; type: ADME, organism-based; conditions: in vivo, 1 h; method in brief: as §1
Blood [16] = assay: Drug uptake in blood of Swiss Webster thigh infected mouse model infected with methicillin-resistant Staphylococcus aureus BAA1762 at 3.7 MBq, iv after 60 mins; type: ADME, organism-based; conditions: in vivo, 1 h; method in brief: as §2
[17] = Drug uptake in infected thigh of Swiss Webster thigh infected mouse model infected with methicillin-resistant Staphylococcus aureus BAA1762 at 3.7 MBq, iv after 15 mins; type: ADME, organism-based, Thigh muscle; conditions: in vivo, 0.25 h; method in brief: as §2
Blood [18] = assay: Drug uptake in blood of Swiss Webster systemic infected mouse model infected with methicillin-resistant Staphylococcus aureus BAA1762 at 3.7 MBq, iv after 20 mins; type: ADME, organism-based; conditions: in vivo
Method in brief: as §1, with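 “Neutropenic mice (ip cyclophosphamide) infected ip with 2×10^7 MRSA cells.” for “Uninfected control mice.”, “organs” for “spleen, lung, liver and kidney”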

[19] = Drug uptake in infected thigh of Swiss Webster thigh infected mouse model infected with methicillin-resistant Staphylococcus aureus BAA1762 at 3.7 MBq, iv after 30 mins; type: ADME, organism-based, Thigh muscle; conditions: in vivo, 0.5 h; method in brief: as §2
Spleen [20] = assay: Drug uptake in spleen of Swiss Webster systemic infected mouse model infected with methicillin-resistant Staphylococcus aureus BAA1762 at 3.7 MBq, iv after 20 mins; type: ADME, organism-based; conditions: in vivo
Method in brief: as §1, with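 “Neutropenic mice (ip cyclophosphamide) infected ip with 2×10^7 MRSA cells.” for “Uninfected control mice.”, “organs” for “spleen, lung, liver and kidney”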

`CCCCCCc1ccc(Oc2ccccc2[11C]#N)c(O)c1` gave a Drug uptake (Kidney [1]) of 1.41 %ID/cc, a Drug uptake (Liver) of 9.69 %ID/cc and a Drug uptake [2] of 0.42 %ID/cc. It also gave a Drug uptake (Spleen [3]) of 0.67 %ID/cc, a Drug uptake (Lung [4]) of 1.32 %ID/cc and a Drug uptake (Lung [5]) of 2.01 %ID/cc. The Drug uptake (Blood [6]) was 0.64 %ID/cc, the Drug uptake (Lung [7]) was 3.19 %ID/cc and the Drug uptake (Blood [8]) was 0.38 %ID/cc. The Drug uptake (Kidney [9]) was 1.15 %ID/cc, the Drug uptake [10] was 0.63 %ID/cc and the Drug uptake [11] was 0.98 %ID/cc. For the same compound, the Drug uptake (Lung [12]) was 3.28 %ID/cc, the Drug uptake (Kidney [13]) was 2.22 %ID/cc and the Drug uptake (Lung [14]) was 1.78 %ID/cc. The Drug uptake (Kidney [15]) was 0.93 %ID/cc, the Drug uptake (Blood [16]) was 0.26 %ID/cc and the Drug uptake [17] was 0.89 %ID/cc. The Drug uptake (Blood [18]) was 0.67 %ID/cc, the Drug uptake [19] was 0.54 %ID/cc and the Drug uptake (Spleen [20]) was 0.71 %ID/cc.
